The source of these data is ChEMBL document CHEMBL1131000, “Synthesis and quantitative structure-activity relationships of N-(1-benzylpiperidin-4-yl)phenylacetamides and related analogues as potent and selective sigma1 receptor ligands” (J Med Chem, 1998).

The target of the test is Sigma 2 receptor. Description: Binding affinity towards sigma 2 receptor site in rat liver membranes using [3H]DTG as radioligand in presence of (+)-pentazocine. Type of test: cell membranes, Membrane. Put shortly: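 Male Sprague-Dawley rat liver crude P2 membranes, 35 μg protein, with 3 nM [3H]DTG plus 100 nM (+)-pentazocine to mask σ1 sites. Incubated in 50 mM Tris-HCl pH 8.0 for 120 min at 25 °C. Nonspecific binding defined with 5 μM DTG. Filtration, then scintillation counting. IC50 by nonlinear regression.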

By Ki is commonly meant a measure of affinity in units of concentration, obtained from inhibition or displacement. For `O=C(Cc1ccc(Cl)cc1Cl)NC1CCN(Cc2ccccc2)CC1`, the Ki came to 24.5 nM.

For `O=C(Cc1ccccc1[N+](=O)[O-])NC1CCN(Cc2ccccc2)CC1`, the Ki came to 493 nM.

For the molecule `O=C(Cc1cccc(F)c1)NC1CCN(Cc2ccccc2)CC1`, the Ki came out at 153 nM.

As to `O=C(Cc1ccccc1C(F)(F)F)NC1CCN(Cc2ccccc2)CC1`, the Ki is 61.9 nM.

On to `O=C(Cc1ccc([N+](=O)[O-])cc1)NC1CCN(Cc2ccccc2)CC1`, for which the inhibition constant (Ki) stood at 105 nM.

Regarding `COc1ccc(OC)c(CC(=O)NC2CCN(Cc3ccccc3)CC2)c1`, the Ki was > 1000 nM.

Turning to `COc1ccc(CC(=O)NC2CCN(Cc3ccccc3)CC2)cc1`, the Ki came out at 483 nM.

With `O=C(Cc1ccc(F)c(F)c1)NC1CCN(Cc2ccccc2)CC1`, the Ki was 53.5 nM.

As to `O=C(Cc1ccc(O)c(O)c1)NC1CCN(Cc2ccccc2)CC1`, the Ki was > 1000 nM.

`O=C(Cc1ccc(F)cc1)NC1CCN(Cc2ccccc2)CC1`: the inhibition constant Ki worked out at 69.2 nM.

On to `COc1cccc(C(O)CNC2CCN(Cc3ccccc3)CC2)c1OC` (centres undefined), for which the Ki is 535 nM.

On to `O=C(Cc1ccccc1O)NC1CCN(Cc2ccccc2)CC1`, for which the Ki was found to be 343 nM.

With `O=C(Cc1cccc([N+](=O)[O-])c1)NC1CCN(Cc2ccccc2)CC1`, the Ki was 79.2 nM.

Regarding `O=C(Cc1cc(F)cc(F)c1)NC1CCN(Cc2ccccc2)CC1`, the Ki turned out to be 37.3 nM.

Consider `COc1cc(CC(=O)NC2CCN(Cc3ccccc3)CC2)cc(OC)c1`, for which the Ki is > 1000 nM.

For the molecule `COc1ccccc1CC(=O)NC1CCN(Cc2ccccc2)CC1`, the Ki is > 1000 nM.

With `COc1cccc(CC(=O)NC2CCN(Cc3ccccc3)CC2)c1`, the Ki came to 326 nM.

For the molecule `O=C(Cc1ccc(Cl)cc1)NC1CCN(Cc2ccccc2)CC1`, the inhibition constant Ki was 80.7 nM.

As for `O=C(Cc1cccc(O)c1)NC1CCN(Cc2ccccc2)CC1`, the Ki was > 1000 nM.

Consider `O=C(Cc1ccccc1Br)NC1CCN(Cc2ccccc2)CC1`, for which the Ki came out at 86.6 nM.

For the molecule `O=C(Cc1ccc([N+](=O)[O-])cc1[N+](=O)[O-])NC1CCN(Cc2ccccc2)CC1`, the Ki is 243 nM.

Regarding `O=C(Cc1ccc(O)c(Cl)c1)NC1CCN(Cc2ccccc2)CC1`, the Ki is 757 nM.

Consider `CSc1ccc(CC(=O)NC2CCN(Cc3ccccc3)CC2)cc1`, for which the Ki amounted to 83.3 nM.

Consider `O=C(Cc1ccc(O)cc1)NC1CCN(Cc2ccccc2)CC1`, for which the Ki was > 1000 nM.

Regarding `COc1ccc(CC(=O)NC2CCN(Cc3ccccc3)CC2)cc1OC`, the Ki is > 1000 nM.

In the case of `O=C(Cc1ccc(F)cc1F)NC1CCN(Cc2ccccc2)CC1`, the Ki was found to be 130 nM.

For `O=C(Cc1ccccc1Cl)NC1CCN(Cc2ccccc2)CC1`, the Ki is 174 nM.

As for `CSc1ccc(NC(=O)NC2CCN(Cc3ccccc3)CC2)cc1`, the Ki was 80.5 nM.

For `O=C(Cc1ccccc1F)NC1CCN(Cc2ccccc2)CC1`, the Ki was found to be 667 nM.

Regarding `O=C(Cc1cccc(Cl)c1)NC1CCN(Cc2ccccc2)CC1`, the Ki came out at 36.9 nM.

Turning to `O=C(Cc1ccccc1)NC1CCN(Cc2ccccc2)CC1`, the Ki came to 240 nM.

As for `COc1ccc(NC(=O)NC2CCN(Cc3ccccc3)CC2)c(OC)c1`, the Ki turned out to be 227 nM.

`O=C(Cc1ccc(Br)cc1)NC1CCN(Cc2ccccc2)CC1`: the Ki is 23.9 nM.

Take `O=C(Cc1ccc(Cl)c(Cl)c1)NC1CCN(Cc2ccccc2)CC1`: the Ki was determined as 14.6 nM.

In the case of `O=C(Cc1cc(F)ccc1F)NC1CCN(Cc2ccccc2)CC1`, the inhibition constant Ki was 129 nM.

With `O=C(Cc1c(Cl)cccc1Cl)NC1CCN(Cc2ccccc2)CC1`, the inhibition constant Ki is 70.8 nM.

Turning to `O=C(Cc1cccc(Br)c1)NC1CCN(Cc2ccccc2)CC1`, the inhibition constant (Ki) came out at 15.2 nM.

As for `O=C(Cc1ccc(C(F)(F)F)cc1)NC1CCN(Cc2ccccc2)CC1`, the Ki turned out to be 53.4 nM.

On to `O=C(Cc1cccc(C(F)(F)F)c1)NC1CCN(Cc2ccccc2)CC1`, for which the Ki came to 37.8 nM.

Consider `O=C(Cc1c(F)cccc1F)NC1CCN(Cc2ccccc2)CC1`, for which the Ki is 207 nM.

For the molecule `COc1cc(CC(=O)NC2CCN(Cc3ccccc3)CC2)cc(OC)c1OC`, the Ki is > 1000 nM.

Take `Nc1ccc(CC(=O)NC2CCN(Cc3ccccc3)CC2)cc1`: the Ki is > 1000 nM.

Regarding `O=C(Cc1ccc2c(c1)OCO2)NC1CCN(Cc2ccccc2)CC1`, the Ki is 290 nM.

For the molecule `OC(CCCN1CCC(O)(c2ccc(Cl)cc2)CC1)c1ccc(F)cc1` (centres undefined) [HYDROXYHALOPERIDOL], the Ki was determined as 28.6 nM.
